The results in this text go back to ChEMBL document CHEMBL5096201, “Rufomycins or Ilamycins: Naming Clarifications and Definitive Structural Assignments” (J Nat Prod, 2021).

≈ marks a conversion by molar mass, not a printed value.

The nature of test [1]: Binding affinity to N-terminal domain of Mycobacterium tuberculosis ClpC1 expressed in Escherichia coli BL21 (DE3) assessed as dissociation constant by surface plasma resonance assay. Put shortly: (§1)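 SPR with ClpC1 N-terminal domain or full-length protein. Association and dissociation rate constants (ka, kd) come from global fitting of double-referenced sensorgrams to a 1:1 Langmuir model. KD is calculated as kd/ka.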

A short description of test [2]: Binding affinity to in full length Mycobacterium tuberculosis ClpC1 expressed in Escherichia coli BL21 (DE3) assessed as dissociation constant by surface plasma resonance assay. An outline of the steps: as §1
Test [3] relates to Mycobacterium tuberculosis. The test is described as follows: Antimycobacterial activity against Mycobacterium tuberculosis incubated for 7 days by microplate alamar blue assay. It counts as functional. Conditions: 168 h, time 7 day. An outline of the steps:
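Microplate Alamar Blue readout by fluorescence. MIC is the lowest concentration giving a 90% fluorescence reduction relative to untreated bacterial controls.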
In general terms: Alamar Blue is a resazurin reagent that responds to reducing activity.

As a reminder, the Kd is a measure of binding affinity in units of concentration. As usually defined, the MIC90 is the lowest concentration that inhibits either 90% of growth or 90% of the strains tested, depending on the study. Higher therefore signals weaker potency. For `C/C=C/C[C@@H]1NC(=O)[C@H](CC(C)C)N2C(=O)[C@H](C[C@H](C)[C@H]2O)N(C)C(=O)[C@H](C)NC(=O)[C@H](Cc2ccc(O)c([N+](=O)[O-])c2)NC(=O)[C@H](CC(C)C)N(C)C(=O)[C@H](Cc2cn(C(C)(C)[C@H]3CO3)c3ccccc23)NC1=O`, the dissociation constant (Kd) in test [1] amounted to 32 nM; in test [2] it was 31 nM. Moreover, the MIC90 in test [3] is 0.021 µM (≈ 0.0219 µg/mL).

Turning to `C/C=C/C[C@@H]1NC(=O)[C@H](CC(C)C)N2C(=O)[C@H](C[C@@H](C)[C@@H]2O)N(C)C(=O)[C@H](C)NC(=O)[C@H](Cc2ccc(O)c([N+](=O)[O-])c2)NC(=O)[C@H](CC(C)C)N(C)C(=O)[C@H](Cc2cn(C(C)(C)[C@H]3CO3)c3ccccc23)NC1=O`, the Kd in test [1] came to 186 nM; in test [2], 209 nM. The compound further displayed an MIC90 in test [3] of 0.047 µM (≈ 0.049 µg/mL).

Turning to `C/C=C/C[C@@H]1NC(=O)[C@H](CC(C)C)N2C(=O)[C@H](C[C@@H](C)[C@H]2O)N(C)C(=O)[C@H](C)NC(=O)[C@H](Cc2ccc(O)c([N+](=O)[O-])c2)NC(=O)[C@H](CC(C)C)N(C)C(=O)[C@H](Cc2cn(C(C)(C)[C@H]3CO3)c3ccccc23)NC1=O`, the Kd turned out to be 183 nM in test [1] and 178 nM in test [2]. The MIC90 in test [3] was 0.046 µM (≈ 0.0479 µg/mL).

Consider `NNC(=O)c1ccncc1` [ISONIAZID], for which, in test [3], the MIC90 is 0.463 µM (≈ 0.0635 µg/mL).

For the compound `C/C=C/C[C@@H]1NC(=O)[C@H](CC(C)C)N2C(=O)[C@H](C[C@H](C)[C@@H]2O)N(C)C(=O)[C@H](C)NC(=O)[C@H](Cc2ccc(O)c([N+](=O)[O-])c2)NC(=O)[C@H](CC(C)C)N(C)C(=O)[C@H](Cc2cn(C(C)(C)[C@H]3CO3)c3ccccc23)NC1=O`, the Kd in test [1] came out at 29 nM; in test [2] it was 27 nM. The compound also yielded an MIC90 in test [3] of 0.012 µM (≈ 0.0125 µg/mL).

Take `CO[C@H]1/C=C/O[C@@]2(C)Oc3c(C)c(O)c4c(O)c(c(/C=N/N5CCN(C)CC5)c(O)c4c3C2=O)NC(=O)/C(C)=C\C=C\[C@H](C)[C@H](O)[C@@H](C)[C@@H](O)[C@@H](C)[C@H](OC(C)=O)[C@@H]1C` [RIFAMPIN]: in test [3], the MIC90 was 0.028 µM (≈ 0.023 µg/mL).
